RGS4 pot: RGS4 potentiation or activation | HEK293 M3R/inducible RGS4, carbachol calcium flux Fluo4; active compounds read low | B-score at 10 µM | hit rate 0.92% among 310,000 | AID 463111;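 active = B-score of the integrated calcium signal more than 4 SD below the library mean, with starting fluorescence not abnormally high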;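 also: negative B-score means reduced calcium response which marks RGS4 activation or potentiation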
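System – HEK293 FlpIn-TREx cells, stable M3R, doxycycline-inducible RGS4 · Reagent – ECmax carbachol challenge · Times – compound preincubation 20 min at room temperature before agonist · Technique – Fluo4 fluorescence kinetic imaging of calcium · Measure – B score of integrated Fluo4 ratio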
MrgX1 ag: activates human MrgX1 receptor signaling. AID 588627. B-score at 10 µM. hit rate 0.44% among 310,000. Q96LB2. MrgX1-HEK293 cells, Fluo-4 calcium fluorescence, agonist mode; active compounds read high;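 active = calcium response B-score plate-corrected fluorescence ratio at least 3 library SD, with starting fluorescence B-score inside 5 SD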
Target sequence (Q96LB2 whole entry, looked up): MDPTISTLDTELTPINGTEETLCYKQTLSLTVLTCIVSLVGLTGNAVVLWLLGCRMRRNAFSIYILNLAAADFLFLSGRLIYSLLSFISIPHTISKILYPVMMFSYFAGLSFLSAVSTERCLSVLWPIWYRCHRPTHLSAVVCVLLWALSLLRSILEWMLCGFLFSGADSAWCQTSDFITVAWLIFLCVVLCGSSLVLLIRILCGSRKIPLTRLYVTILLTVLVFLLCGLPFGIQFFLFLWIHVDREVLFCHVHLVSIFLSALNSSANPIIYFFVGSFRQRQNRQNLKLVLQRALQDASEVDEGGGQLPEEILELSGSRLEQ
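Material: MrgX1-expressing HEK293 cells; input: 15,000 cells per well; doses: test compound given as first of three sequential additions; schedule: overnight plating before 1 h dye loading; technique: Fluo-4 NW calcium-flux fluorescence, kinetic read; evaluation: baseline-normalised fluorescence change ratio, B-scored; control set: plate-wise positive and negative controls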
MrgX1 PAM: allosterically activates human MrgX1 receptor signaling | Q96LB2 | MrgX1-HEK293, Fluo-4 calcium flux, FDSS; active compounds read high | B-score at 10 µM | hit rate 0.63% among 310,000 | AID 588675;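 active = plate-corrected calcium response at least 3 library SD above typical, normal starting fluorescence, not activating the receptor alone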;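 also: compound read alongside a low EC10 to EC30 dose of BAM8-22 agonist; peak minus trough fluorescence over baseline measured at the second addition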
MrgX1 antagonist: human MrgX1 receptor antagonism, primary screen | Q96LB2 | MRGX1-HEK293 calcium flux, Fluo-4, BAM8-22 antagonism; active compounds read low | B-score at 10 µM | hit rate 1.3% among 310,000 | AID 588676;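 active = calcium-response B-score plate-corrected more than 3 library SD below zero, starting fluorescence within 5 deviations, no agonist response on first addition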;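 also: peak minus trough fluorescence over baseline after final BAM8-22 challenge near maximal dose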
RGS4 inh: inhibitors of human RGS4; P49798; HEK293 M3R/RGS4 inducible, Fluo-4 calcium flux; active compounds read high; triggered by carbachol at its EC20; B-score at 10 µM; hit rate 0.45% among 310,000; AID 463165;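 active = B-score, a plate-corrected calcium signal, over three deviations above library mean, with baseline fluorescence within five deviations of library mean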;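 also: RGS4 expression induced by doxycycline in cells with stable M3 receptor; B-score is computed from the integrated fluorescence ratio over baseline after carbachol; higher B-score means a larger calcium signal and so more RGS4 inhibition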
Target sequence (P49798 whole entry, looked up): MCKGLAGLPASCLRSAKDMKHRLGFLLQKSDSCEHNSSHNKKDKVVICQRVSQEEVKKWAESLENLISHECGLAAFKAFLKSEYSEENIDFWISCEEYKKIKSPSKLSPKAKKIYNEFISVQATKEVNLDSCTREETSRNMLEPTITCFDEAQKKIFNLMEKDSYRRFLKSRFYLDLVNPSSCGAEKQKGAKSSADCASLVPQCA
MrgX1 PAM conf: reconfirmed allosteric activator of human MrgX1 receptor; MrgX1-HEK293, Fluo-4 calcium fluorescence, FDSS; activation (ratio percentage), % at 10 µM; shares compounds with MrgX1 PAM; AID 602413; hit rate 13% among 1,200;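 active = ratio at least 3 SD above the weak peptide control, stable starting fluorescence, no direct agonism earlier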;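 also: compound followed by low BAM8-22 agonist challenge near EC20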
MrgX1 ant reconf: confirmation of human MrgX1 receptor antagonists; MrgX1-HEK293, BAM8-22 calcium flux, Fluo-4; active compounds read low; AID 602420; shares compounds with MrgX1 antagonist; remaining BAM8-22 calcium response % of control (active compounds read low), % at 10 µM; hit rate 19% among 2,300;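 active = remaining agonist calcium response no higher than 100% minus 3 SD of agonist-only control wells, with starting fluorescence near control levels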;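 also: agonist BAM8-22 given at a near maximal EC90 to ECmax level; peak minus minimum fluorescence divided by baseline after agonist addition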
HEK293 Ca flux: activity in parental HEK293 cells lacking MrgX1; shares compounds with MrgX1 antagonist; Fluo-4 calcium fluorescence, FDSS; hit rate 2% among 4,000; fluorescence ratio F(max-min)/F0 at 10 µM; AID 624111;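 active = duplicate-averaged calcium fluorescence ratio at least three times the standard deviation of buffer wells, a nonspecific response in parental cells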
HEK293 Ca counter: activity in parental HEK293 cells without MrgX1 | shares compounds with MrgX1 antagonist | parental HEK293 calcium flux, Fluo-4 fluorescence ratio; active compounds read high | fluorescence ratio F(max-min)/F0 at 10 µM | hit rate 0.4% among 4,000 | AID 624114;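 active = calcium fluorescence ratio, averaged over duplicates, at least 3 SD of the buffer-well ratio, meaning a nonspecific response in receptor-free cells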;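 also: untransfected parental HEK293 lacking MrgX1 used as counterscreen for MrgX1 allosteric activators; fluorescence change taken during the second addition on a kinetic imager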
HEK293 Ca cntr2: MrgX1 activator counter-screen hit in parental HEK293 cells. fluorescence ratio F(max-min)/F0 at 10 µM. AID 624115. Fluo-4 calcium fluorescence (FDSS); active compounds read high. shares compounds with MrgX1 antagonist. hit rate 8.7% among 4,000;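 active = calcium fluorescence ratio at least three times the spread of buffer wells, meaning a non-specific response in parental cells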
Numbers without * were called inactive; i = inactive; . = no result shown. Sampled rows, rich in hits. Any-hit rate of the full collection: about 3.5%.

SMILES	RGS4 pot	MrgX1 ag	MrgX1 PAM	MrgX1 antagonist	RGS4 inh	MrgX1 PAM conf	HEK293 Ca flux	HEK293 Ca counter	HEK293 Ca cntr2	others
CC1(C)CC(=O)c2sc(NS(=O)(=O)c3ccccc3)nc2C1	i	i	12.9*	i	i	i	i	i	i
CCCOc1ccc(C2NC(=S)NC(c3ccccc3)=C2C(=O)Nc2ccc(C)cc2)cc1OC (configuration not stated)	i	i	i	i	i	.	.	.	.
O=C(Nc1ccc2oc(-c3cccc4ccccc34)nc2c1)c1ncn[nH]1	i	i	i	i	i	.	.	.	.
Cc1cccc(NS(=O)(=O)c2c(C)nc3scc(C)n3c2=O)c1	i	i	21.1*	i	i	i	i	i	i
CNC(=O)COC(=O)c1cc2c(s1)CCCC2	i	i	12.1*	i	i	i	i	i	i
COc1ccc(C(=O)N2CCN(c3ccccc3OC)CC2)cc1	i	i	i	i	i	.	.	.	.
Cc1ccccc1CCNC(=O)Cn1ccc2cc(S(=O)(=O)N3CCCC3)ccc21	i	i	7.15*	i	i	i	i	i	i
Cc1nc2ccccc2c(-c2ccccc2)c1CC(=O)O	i	i	i	i	i	.	.	.	.
Cc1cc2ccccc2n1CCNC(=O)C1CCCC1	i	i	i	i	i	.	.	.	.
O=C(COc1ccc(Cl)cc1Cl)Nc1cccnc1	i	i	8.66*	i	i	i	i	i	i
O=C(O)C1CCCN(S(=O)(=O)c2ccc(Br)s2)C1 (configuration not stated)	i	i	6.6*	i	i	i	i	i	i
O=C(Nc1ccc(F)cc1F)c1ccco1	i	i	7.55*	i	i	i	i	i	i
CC(=O)c1sc(NC(=O)C2COc3ccccc3O2)nc1C (configuration not stated)	i	i	i	i	i	.	.	.	.
CC1CCC2(CC1)C(Nc1cccc(Cl)c1)=NC(=S)N2CC#N (configuration not stated)	i	i	8.34*	i	i	i	i	i	i
Cc1cnc(C(=O)NC2CC(C)(C)Cc3c2cnn3-c2cccc(F)c2)cn1 (configuration not stated)	i	i	7.81*	i	i	i	i	i	i
Cc1ccc(S(=O)(=O)C2CS(=O)(=O)CC2O)cc1 (configuration not stated)	i	i	i	i	i	.	.	.	.
COc1ccccc1C(=O)NNC(=O)c1ccc(Br)cc1	i	i	i	i	i	.	.	.	.
COc1cc2c(cc1OC)-c1cc(NC3CCCC3)nc(=O)n1CC2	i	i	i	i	i	.	.	.	.
Cc1ccc2[nH]c(=O)c(C(c3nnnn3Cc3ccccc3)N3CCc4ccccc43)cc2c1 (configuration not stated)	i	i	i	i	i	.	.	.	.
Cc1nc(CCNC(=O)CC2C(=O)NCCN2CC(C)C)nc2c1CCC2 (configuration not stated)	i	i	i	i	i	.	.	.	.
CCOC(=O)CSc1nc2sc3c(c2c(=O)n1-c1ccc(OCC)cc1)CCN(C)C3	i	i	i	i	i	.	.	.	.
CCNC(=O)c1ccccc1SCc1ccccc1	i	i	i	i	i	.	.	.	.
Cc1ccc(-n2c(SCC(N)=O)nnc2-c2ccccn2)cc1	i	i	i	i	i	.	.	.	.
CC1(C)Cc2cccc(Oc3ccc(S(=O)(=O)N4CCCCC4)cn3)c2O1	i	i	11.3*	i	i	i	i	i	i
COc1ccc(C(CNC(=O)C(Cc2ccccc2)NC(N)=O)N(C)C)cc1 (configuration not stated)	i	i	i	i	i	.	.	.	.
SMILES	RGS4 pot	MrgX1 ag	MrgX1 PAM	MrgX1 antagonist	RGS4 inh	MrgX1 PAM conf	HEK293 Ca flux	HEK293 Ca counter	HEK293 Ca cntr2	others
Cc1csc(NC(=O)c2cncc(Br)c2)n1	i	i	15.1*	i	i	i	i	i	i
CC1(C)CC(=O)c2sc(NC(=O)C3COc4ccccc4O3)nc2C1 (configuration not stated)	i	i	9.44*	i	i	i	i	i	i
Cc1ccc(OCCC(=O)OCC(=O)Nc2ccc3[nH]c(=O)[nH]c3c2)cc1	i	i	i	i	i	.	.	.	.
Cc1cccc(C)c1NS(=O)(=O)c1c(C(=O)N2CCCCC2)c(C)n(C)c1C	i	i	i	i	i	.	.	.	.
Cn1ncc(Br)c1C(=O)NC12CC3CC(CC(C3)C1)C2	i	i	8.64*	i	i	i	i	i	i
CC(=O)c1sc(NS(=O)(=O)c2ccc(C)cc2)nc1-c1ccccc1	i	i	16.4*	i	i	i	i	i	i
CCOC(=O)C1=C(C)NC(=O)CC1c1cc(OC)c(OC)cc1Br (configuration not stated)	i	i	14.7*	i	i	i	i	i	i
Cc1ccc(/C=N/NC(=O)NC2CCCCC2)o1	i	i	i	i	i	.	.	.	.
O=C(c1ccc(N2CCN(C3CC(=O)N(Cc4cccs4)C3=O)CC2)cc1)c1cccnc1 (configuration not stated)	i	i	9*	-5.1*	i	3.0%*	i	i	i	MrgX1 ant reconf=83.8%*
O=C(Nc1c2c(nc3c1CCC3)CCCC2)c1ccccn1	i	i	i	i	i	.	.	.	.
COc1ccc(CCNc2nc(-c3ccncc3)cs2)cc1OC	i	i	7.34*	-5.14*	i	i	i	i	i	MrgX1 ant reconf=78.5%*

Assay outcomes (PubChem)
